From ChEMBL document CHEMBL4364291, “Benzylideneacetone Derivatives Inhibit Osteoclastogenesis and Activate Osteoblastogenesis Independently Based on Specific Structure-Activity Relationship” (J Med Chem, 2019)
Calls of active or inactive are those of the source. No cut-off for these calls is given here.

Legend:
[1] = Terminal half-life in ICR mouse at 2 mg/kg, iv measured up to 8 hrs by LC-MS/HPLC analysis; assay type: ADME, organism-based; settings: in vivo, read-out: beta t1/2 (converted)
How it was run: (§1)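 Six-week-old male ICR mice (n = 3) were kept at 25 ± 2 °C on a 12 h light/dark cycle and dosed iv or po. Total plasma concentration (bound plus unbound) was plotted against time. Terminal T1/2 came from the elimination phase: a two-compartment fit for po dosing and a single-compartment fit for iv dosing.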

[2] = Terminal half-life in ICR mouse at 10 mg/kg, po administered via gavage measured up to 8 hrs by LC-MS/HPLC analysis; assay type: ADME, organism-based; settings: in vivo, read-out: beta t1/2 (converted); how it was run: as §1
[3] = Terminal half-life in ICR mouse at 50 mg/kg, po administered via gavage measured up to 8 hrs by LC-MS/HPLC analysis; assay type: ADME, organism-based; settings: in vivo, read-out: beta t1/2 (converted); how it was run: as §1
[4] = Cmax in ICR mouse at 10 mg/kg, po administered via gavage measured up to 8 hrs by LC-MS/HPLC analysis; assay type: ADME, organism-based; parameters: dose 10 mg/kg, route oral; settings: in vivo
How it was run: (§2)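 Six-week-old male ICR mice, housed at 25 ± 2 °C, 60 ± 10% humidity, 12 h light/dark. Dosing was iv at 2 mg/kg or po at 10 and 50 mg/kg. Plasma concentrations were total, bound plus unbound. AUC∞ is from time zero to infinity. F = (AUCpo/AUCiv) × 100. Cmax and AUC∞ are mean ± SD of three mice.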

[5] = Cmax in ICR mouse at 50 mg/kg, po administered via gavage measured up to 8 hrs by LC-MS/HPLC analysis; assay type: ADME, organism-based; parameters: dose 50 mg/kg, route oral; settings: in vivo; how it was run: as §2
[6] = AUC (0 to infinity) in ICR mouse at 2 mg/kg, iv measured up to 8 hrs by LC-MS/HPLC analysis; assay type: ADME, organism-based; parameters: dose 2 mg/kg, time infinity, route intravenous; settings: in vivo; how it was run: as §2
[7] = AUC (0 to infinity) in ICR mouse at 10 mg/kg, po administered via gavage measured up to 8 hrs by LC-MS/HPLC analysis; assay type: ADME, organism-based; parameters: dose 10 mg/kg, route oral, time infinity; settings: in vivo; how it was run: as §2
[8] = Inhibition of M-CSF/RANKL-induced osteoclast differentiation in C57BL/6 mouse bone marrow macrophage assessed as reduction in multinucleated TRAP+ cells incubated for 6 days with fresh media replacement on day 3 and measured on day 6 by TRAP staining-based microscopic analysis; assay type: functional, cell-based; settings: C57BL/6, BMDM
How it was run: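 BMM came from femur and tibia marrow of 5–8-week-old male C57BL/6 mice and were purified over lymphocyte separation medium. Cells, 1 × 10^5 per well, were grown in α-MEM/10% FBS with M-CSF (60 ng/mL) and RANKL (150 ng/mL) for 6 d, medium changed day 3. Compound range was 0.01−100 μM. TRAP+ multinucleated cells were counted on day 6.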

[9] = AUC (0 to infinity) in ICR mouse at 50 mg/kg, po administered via gavage measured up to 8 hrs by LC-MS/HPLC analysis; assay type: ADME, organism-based; parameters: dose 50 mg/kg, time infinity, route oral; settings: in vivo; how it was run: as §2
MC3T3-E1 [10] = test: Osteo-blastogenic activity in mouse MC3T3-E1 cells assessed as stimulation of ALP activity at 10 uM supplemented with fresh medium every 3 to 4 days and measured after 14 days relative to control; assay type: functional
How it was run: (§3)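 MC3T3-E1 subclone 4 osteoblastic cells were grown in α-MEM at 37 °C under 5% CO2 with compound present during differentiation. ALP activity was read 14 d after induction and expressed as % of untreated cells. Values are mean ± SD of three independent experiments.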

MC3T3-E1 [11] = test: Osteo-blastogenic activity in mouse MC3T3-E1 cells assessed as stimulation of ALP activity at 50 uM supplemented with fresh medium every 3 to 4 days and measured after 14 days relative to control; assay type: functional; how it was run: as §3
[12] = Oral bioavailability in ICR mouse at 10 mg/kg administered via gavage measured up to 8 hrs by LC-MS/HPLC analysis; assay type: ADME, organism-based; settings: in vivo; how it was run: as §2
[13] = Oral bioavailability in ICR mouse at 50 mg/kg administered via gavage measured up to 8 hrs by LC-MS/HPLC analysis; assay type: ADME, organism-based; settings: in vivo; how it was run: as §2
MC3T3-E1 [14] = test: Induction of osteoblast differentiation in ascorbic acid/beta-glycerophosphate-induced mouse MC3T3-E1 cells assessed as increase in RUNX2 expression at 50 uM after 14 days by Western blot analysis relative to control; assay type: functional
How it was run: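 MC3T3-E1 cells were induced with osteoblast differentiation factors, with or without 50 μM compound, for 21 d. Cells were harvested at 7, 14 and 21 d and RUNX2 was quantified by Western blot against untreated differentiated cells. The negative control lacked differentiation factors. Values are mean ± SD of three independent experiments.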

Mus musculus [15] = test: Antiosteoporotic activity in ddY mouse model of OVX-induced osteoporosis assessed as increase in femur bone mineral density at 10 mg/kg, po administered once daily via gavage for 4 weeks by microcomputed tomographic analysis; assay type: functional, organism-based
How it was run: (§4)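 Female ddY mice were ovariectomized. Oral gavage began 1 week after surgery and ran once daily for 28 d. Vehicle was 300 μL PBS containing 0.5% (v/v) DMSO, also given to sham and OVX controls. Mice were then euthanized and femur and tibia fixed for CT imaging. Values are mean ± SD of four mice.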

Mus musculus [16] = test: Antiosteoporotic activity in ddY mouse model of OVX-induced osteoporosis assessed as increase in ratio of bone volume/trabecular volume in femur bone at 10 mg/kg, po administered once daily via gavage for 4 weeks by microcomputed tomographic analysis; assay type: functional, organism-based; how it was run: as §4
Mus musculus [17] = test: Antiosteoporotic activity in ddY mouse model of OVX-induced osteoporosis assessed as increase in cross-sectional thickness in femur bone at 10 mg/kg, po administered once daily via gavage for 4 weeks by microcomputed tomographic analysis; assay type: functional, organism-based; how it was run: as §4
Mus musculus [18] = test: Antiosteoporotic activity in ddY mouse model of OVX-induced osteoporosis assessed as increase in trabecular number in femur bone at 10 mg/kg, po administered once daily via gavage for 4 weeks by microcomputed tomographic analysis; assay type: functional, organism-based; how it was run: as §4
Mus musculus [19] = test: Antiosteoporotic activity in ddY mouse model of OVX-induced osteoporosis assessed as increase in trabecular thickness in femur bone at 10 mg/kg, po administered once daily via gavage for 4 weeks by microcomputed tomographic analysis; assay type: functional, organism-based; how it was run: as §4
Mus musculus [20] = test: Antiosteoporotic activity in ddY mouse model of OVX-induced osteoporosis assessed as reduction in trabecular separation in femur bone at 10 mg/kg, po administered once daily via gavage for 4 weeks by microcomputed tomographic analysis; assay type: functional, organism-based; how it was run: as §4
Mus musculus [21] = test: Antiosteoporotic activity in ddY mouse model of OVX-induced osteoporosis assessed as increase in new bone volume in femur bone at 10 mg/kg, po administered once daily via gavage for 4 weeks by microcomputed tomographic analysis; assay type: functional, organism-based; how it was run: as §4
[22] = Cytotoxicity against mouse RAW264.7 cells after 24 hrs by MTT assay; assay type: cell-based; settings: read-out: LD50
How it was run: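 RAW264.7 macrophages (preosteoclast line) were kept in DMEM at 37 °C under 5% CO2 and tested without RANKL. MTT read-out of growth and survival, expressed as LD50.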

[23] = Toxicity in ddY mouse model of OVX-induced osteoporosis assessed as increase in body weight at 10 mg/kg, po administered once daily via gavage for 4 weeks measured 5 weeks post OVX-challenge; assay type: organism-based; settings: in vivo, 840 h
How it was run: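 Dosing of ddY mice began one week after ovariectomy: compound in 300 μL of 0.5% (v/v) DMSO-containing PBS by gavage once daily for 28 d. OVX and sham controls received vehicle. Body weight was compared with sham control 5 weeks after OVX.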

| SMILES | half-life [1] [h] | half-life [2] [h] | half-life [3] [h] | Cmax [4] [nM] | Cmax [5] [nM] | AUC(0-inf) [6] [µM·h] | AUC(0-inf) [7] [µM·h] | IC50 [8] [µM] | AUC(0-inf) [9] [µM·h] | Activity (MC3T3-E1 [10]) [%] | Activity (MC3T3-E1 [11]) [%] | bioavailability [12] [%] | bioavailability [13] [%] | Activity (Mus musculus [15]) | Activity (Mus musculus [16]) | Activity (Mus musculus [17]) | Activity (Mus musculus [18]) | Activity (Mus musculus [19]) | Activity (Mus musculus [20]) | Activity (Mus musculus [21]) | other results |
| --- | --- | --- | --- | --- | --- | --- | --- | --- | --- | --- | --- | --- | --- | --- | --- | --- | --- | --- | --- | --- | --- |
| CC(=O)/C=C/c1ccc(O)c(O)c1 | 0.4 | 2.1 | 3.1 | 200 | 1100 | 0.039 | 0.14 | 7.8 | 0.66 | 120 | 280 | 66 | 76 | Active | Active | Active | Active | Active | Active | Active | fold change (FC) (MC3T3-E1 [14]): 1.4; CC50 at 24 h [22]: 500 µM; Activity [23]: Toxic |
| COc1ccc(/C=C/C(C)=O)cc1O | 1 | 1.2 | 2.2 | 160 | 880 | 0.1 | 0.14 | 0.11 | 0.72 | 100 | 180 | 26 | 29 | Active | Active | Active | Active | Active | Active | Active | CC50 at 24 h [22]: > 5000 µM; Activity [23]: Toxic |
